Tm and folding enthalpy data for 73 sequences are collected here from the array DNA melting data of Ke et al. (doi:10.1101/2024.01.08.574731).

A short description of data set [1]: melting temperature; fluorescence melt of hairpins on a sequencing array, two-state fit, raised by 9.35 °C to match UV melts. Particulars: sodium 0.088 M. A digest of the protocol: (§1)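 Cy3 fluorescence of library hairpins on a sequenced MiSeq flow cell, with annealed Cy3 and quencher oligos, was imaged in 50 mM Na-HEPES pH 8.0, 25 mM NaCl in 2.5 °C steps up to 60 °C. Signals were normalised to pre-quench Cy3 and to control variants. Melting temperature and folding enthalpy came from bootstrapped two-state fits, inverse-variance combined over four replicates. Fitted temperatures were raised by 9.35 °C to match UV melts.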

Data set [2] in a line: folding enthalpy; higher = less favourable; fluorescence melt of hairpins on a sequencing array, two-state fit. The following applies: sodium 0.088 M. In outline: as §1

Regarding GCATAGCGAAAGCAACGC ((.(.((....)).).)), in data set [1], the Tm was determined as 35.6 °C. The folding enthalpy in data set [2] is -12 kcal/mol.
As for GCATAGCGAAAGCATTGC (((..((....))..))), the Tm in data set [1] is 50.7 °C. For the same sequence, in data set [2], the folding enthalpy is -18.4 kcal/mol.
Consider GCATAGCGAAAGCCCTGC (((..((....))..))), for which the Tm in data set [1] turned out to be 29.5 °C. Also, the folding enthalpy in data set [2] is -7.04 kcal/mol.
The like results for GCATAGCGAAAGCGACGC ((.(.((....)).).)) were, in that order, 63.7 °C and -34.1 kcal/mol.
The like results for GCATAGCGAAAGCGGTGC (((..((....))..))) were, in that order, 63.6 °C and -32.6 kcal/mol.
The like results for GCATAGCGAAAGCTACGC ((.((((....)))).)) were, in that order, 52.9 °C and -20.3 kcal/mol.
As to GCATAGGCGAAAGCCTGC (((..(((....)))))), the Tm in data set [1] is 49 °C. Further, in data set [2], the folding enthalpy was -13.5 kcal/mol.
As for GCATATACGAAAGTATGC (((..(((....)))))), the Tm in data set [1] worked out at 41.5 °C. The folding enthalpy in data set [2] is -22.3 kcal/mol.
As for GCATATGGAAACATGTGC (((.(((....))).))), the Tm in data set [1] came to 49 °C. For the same sequence, in data set [2], the folding enthalpy is -36.6 kcal/mol.
The like results for GCATCACGAAAGTGTTGC (((.(((....))).))) were, in that order, 55 °C and -44 kcal/mol.
Take GCATCAGAAATGATGC ((((((....)))))): in data set [1], the Tm stood at 57.9 °C. Also, the folding enthalpy in data set [2] is -38.7 kcal/mol.
Consider GCATCCACGAAAGTGTGC (((..(((....)))))), for which the Tm in data set [1] was found to be 37.6 °C. In addition, in data set [2], the folding enthalpy was -14.3 kcal/mol.
The like results for GCATCCGAAAGGAACTGC ((((((....)))..))) were, in that order, 33.5 °C and -17.1 kcal/mol.
Take GCATCCGAAAGGAATGC ((((((....))).))): the Tm in data set [1] is 55.4 °C. For the same sequence, in data set [2], the folding enthalpy is -32.3 kcal/mol.
With GCATCCGAAAGGATTGC ((((((....))).))), the Tm in data set [1] worked out at 53.8 °C. In addition, in data set [2], the folding enthalpy is -16.6 kcal/mol.
On to GCATCCGAAAGGATTTGC ((((((....)))..))), for which the Tm in data set [1] came out at 43.9 °C. In data set [2], the folding enthalpy was -18.5 kcal/mol.
The like results for GCATCCGGAAACAGATGC (((((.(....).))))) were, in that order, 45 °C and -36.8 kcal/mol.
Turning to GCATCCGGAAACGAATGC ((((.((....)).)))), the Tm in data set [1] is 45.5 °C. Also, the folding enthalpy in data set [2] is -44.1 kcal/mol.
The like results for GCATCGCGAAAGCAATGC ((((.((....)).)))) were, in that order, 60.2 °C and -24.6 kcal/mol.
Turning to GCATCGCGAAAGCAGTGC (((..((....))..))), in data set [1], the Tm was determined as 52.3 °C. Further, the folding enthalpy in data set [2] is -18 kcal/mol.
The like results for GCATCGCGAAAGCGCTGC (((.(((....))).))) were, in that order, 56 °C and -42 kcal/mol.
The like results for GCATCGCGAAAGCGTAGC ((..(((....)))..)) were, in that order, 48.5 °C and -17.1 kcal/mol.
Consider GCATCGCGAAAGCTAAGC ((.(.((....)).).)), for which, in data set [1], the Tm is 30.7 °C. Moreover, in data set [2], the folding enthalpy is -6.7 kcal/mol.
The like results for GCATCGCGAAAGCTGTGC (((..((....))..))) were, in that order, 45.8 °C and -21.1 kcal/mol.
Turning to GCATCGGAAACGATGC ((((((....)))))), the Tm in data set [1] was 68.6 °C. Also, the folding enthalpy in data set [2] was -35.8 kcal/mol.
Turning to GCATCTCGAAAGAGCTGC (((.(((....))).))), in data set [1], the Tm turned out to be 48.2 °C. Further, in data set [2], the folding enthalpy is -30.9 kcal/mol.
Take GCATCTCGAAAGAGTTGC (((.(((....))).))): the Tm in data set [1] was determined as 50.6 °C. The folding enthalpy in data set [2] is -33.9 kcal/mol.
Consider GCATCTTCGAAAGAATGC (((..(((....)))))), for which the Tm in data set [1] worked out at 33.4 °C. In addition, the folding enthalpy in data set [2] is -23.2 kcal/mol.
The like results for GCATGACGAAAGTCTTGC (((.(((....))).))) were, in that order, 57.5 °C and -38.3 kcal/mol.
GCATGAGGAAACTCATGC (((((((....))))))): the Tm in data set [1] was 65.3 °C. For the same sequence, in data set [2], the folding enthalpy is -40.3 kcal/mol.
The like results for GCATGCCGAAAGGCTTGC (((.(((....))).))) were, in that order, 66.2 °C and -26.9 kcal/mol.
Take GCATGCGAAAGCAAGTGC ((((((....)))..))): the Tm in data set [1] amounted to 46.8 °C. Also, the folding enthalpy in data set [2] is -17.8 kcal/mol.
Turning to GCATGCGAAAGCAATGC ((((((....))).))), the Tm in data set [1] stood at 64.2 °C. Also, the folding enthalpy in data set [2] was -31 kcal/mol.
Take GCATGCGAAAGCACCTGC ((((((....)))..))): the Tm in data set [1] was 33 °C. In addition, the folding enthalpy in data set [2] is -10.9 kcal/mol.
The like results for GCATGCGAAAGCAGCTGC ((((((....)))..))) were, in that order, 54 °C and -17.9 kcal/mol.
Consider GCATGCGAAAGCATGTGC ((((((....)))..))), for which the Tm in data set [1] was 64 °C. In addition, the folding enthalpy in data set [2] was -15.5 kcal/mol.
The like results for GCATGCGGAAACGCGTGC (((.(((....))).))) were, in that order, 67.6 °C and -45.2 kcal/mol.
Turning to GCATGGCGAAAGCAAAGC ((.(.((....)).).)), the Tm in data set [1] was 31.8 °C. Besides, the folding enthalpy in data set [2] is -10.9 kcal/mol.
The like results for GCATGGCGAAAGCAACGC ((.(.((....)).).)) were, in that order, 30.7 °C and -10.8 kcal/mol.
For the sequence GCATGGCGAAAGCACTGC (((..((....))..))), the Tm in data set [1] amounted to 46.3 °C. In addition, in data set [2], the folding enthalpy is -20.6 kcal/mol.
As for GCATGGCGAAAGCGCTGC (((..((....))..))), the Tm in data set [1] worked out at 51.6 °C. Further, the folding enthalpy in data set [2] is -18.6 kcal/mol.
The like results for GCATGGCGAAAGCTATGC ((((.((....)).)))) were, in that order, 66.6 °C and -37.9 kcal/mol.
As for GCATGGGGAAACTCATGC (((((.(....).))))), the Tm in data set [1] is 51.9 °C. Besides, the folding enthalpy in data set [2] is -40.3 kcal/mol.
As to GCATGTCCGAAAGGATGC (((..(((....)))))), in data set [1], the Tm came out at 40.2 °C. Besides, the folding enthalpy in data set [2] is -16.4 kcal/mol.
The like results for GCATGTCGAAAGACTTGC (((.(((....))).))) were, in that order, 54.6 °C and -43.8 kcal/mol.
The like results for GCATGTGAAAACATGC ((((((....)))))) were, in that order, 64 °C and -38.3 kcal/mol.
Turning to GCATGTGGAAACATATGC ((((.((....)).)))), the Tm in data set [1] is 49.5 °C. For the same sequence, the folding enthalpy in data set [2] was -30.9 kcal/mol.
The like results for GCATTAGGAAACCAATGC (((((.(....).))))) were, in that order, 39.6 °C and -29.6 kcal/mol.
The like results for GCATTAGGAAACTGATGC ((((.((....)).)))) were, in that order, 45.4 °C and -36.7 kcal/mol.
The like results for GCATTCGAAAGAATGTGC ((((((....)))..))) were, in that order, 50.6 °C and -36.8 kcal/mol.
With GCATTGCGAAAGCACAGC ((..(((....)))..)), the Tm in data set [1] is 35.4 °C. In addition, the folding enthalpy in data set [2] was -15.2 kcal/mol.
The like results for GCATTGCGAAAGCACGGC ((..(((....)))..)) were, in that order, 40 °C and -16.6 kcal/mol.
Regarding GCATTGCGAAAGCACTGC (((.(((....))).))), the Tm in data set [1] worked out at 52.2 °C. Besides, the folding enthalpy in data set [2] is -45.1 kcal/mol.
As for GCATTGCGAAAGCCAGGC ((.(.((....)).).)), in data set [1], the Tm worked out at 38.5 °C. Further, the folding enthalpy in data set [2] was -17.6 kcal/mol.
The like results for GCATTGCGAAAGCCCTGC (((..((....))..))) were, in that order, 34.5 °C and -14.6 kcal/mol.
Consider GCATTGCGAAAGCCGTGC (((..((....))..))), for which, in data set [1], the Tm turned out to be 41.2 °C. In addition, the folding enthalpy in data set [2] was -22 kcal/mol.
The like results for GCATTGCGAAAGCGATGC ((((.((....)).)))) were, in that order, 67.5 °C and -38 kcal/mol.
Consider GCATTGGGAAACCAATGC (((((((....))))))), for which the Tm in data set [1] worked out at 65.8 °C. Besides, the folding enthalpy in data set [2] was -44.9 kcal/mol.
Regarding GCATTGGGAAACTGATGC ((((..(....)..)))), in data set [1], the Tm stood at 38.8 °C. Besides, the folding enthalpy in data set [2] was -30 kcal/mol.
The like results for GCATTTCGAAAGAATGC (((.(((....)))))) were, in that order, 45.5 °C and -30.5 kcal/mol.
On to GCATTTGCGAAAGCATGC (((..(((....)))))), for which the Tm in data set [1] turned out to be 44.9 °C. The folding enthalpy in data set [2] is -17.9 kcal/mol.
The like results for GCCAAAGCGAAAGCTGGC (((..(((....)))))) were, in that order, 59.7 °C and -26.1 kcal/mol.
The like results for GCCAAAGGAAACTTCGGC (((.(((....))).))) were, in that order, 39.6 °C and -24 kcal/mol.
In the case of GCCAACCGAAAGGTAGGC (((.(((....))).))), the Tm in data set [1] amounted to 60.4 °C. Also, the folding enthalpy in data set [2] is -39.1 kcal/mol.
The like results for GCCAACGAAAGTTCAGGC ((((((....)))..))) were, in that order, 40.7 °C and -28.2 kcal/mol.
GCCAACGAAAGTTCGGC ((((((....))).))): the Tm in data set [1] turned out to be 51.2 °C. For the same sequence, the folding enthalpy in data set [2] is -26.3 kcal/mol.
The like results for GCCAACGAAAGTTTGGGC ((((((....)))..))) were, in that order, 46 °C and -26.9 kcal/mol.
The like results for GCCAAGCGAAAGCATGGC ((((.((....)).)))) were, in that order, 67 °C and -34.9 kcal/mol.
As for GCCAAGCGAAAGCCAGGC (((..((....))..))), the Tm in data set [1] was determined as 54.5 °C. Besides, in data set [2], the folding enthalpy was -22.2 kcal/mol.
The like results for GCCAAGCGAAAGCTAGGC (((.(((....))).))) were, in that order, 60.4 °C and -40.1 kcal/mol.
For GCCAAGGAAACTTGGC ((((((....)))))), the Tm in data set [1] turned out to be 62.9 °C. The folding enthalpy in data set [2] was -38.2 kcal/mol.
The like results for GCCAATCGAAAGATAGGC (((.(((....))).))) were, in that order, 52.1 °C and -35.6 kcal/mol.
As to GCCACAGGAAACCGTGGC (((((.(....).))))), the Tm in data set [1] was found to be 55.4 °C. In addition, the folding enthalpy in data set [2] was -43 kcal/mol.
